From ChEMBL document CHEMBL1126893, “Synthesis and CLOGP correlation of imidooxy anticonvulsants” (J Med Chem, 1993) come the findings set out here.

The ED50 is the dose that gives a 50% effect, or the effect in half of the subjects. A higher ED50 goes with a need for a large dose.

Holding throughout (type): functional
Assay [1] relates to Mus musculus. The assay is described as follows: Anticonvulsant activity was measured by rotarod toxicity test on mice at 30 min at the dose of 300 mg/kg; number of animals protected/number of animals tested 0/4. On the technique in general: In the rotarod test animals must keep their balance on a rotating rod.
The test system of assay [2] is Mus musculus. The assay is described as follows: Anticonvulsant activity was measured by rotarod toxicity test on mice at 4 h at the dose of 300 mg/kg; number of animals protected/number of animals tested 0/2.
Assay [3] relates to Mus musculus. Description: Time of peak effect of activity of compound was measured by both MES and sc Met test in mice. An outline of the steps: (§1)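 Phase II quantification in mice after ip dosing. ED50 (scMet or MES) measured at the time of peak effect. TD50 (rotorod neurologic deficit) measured at the time of peak neurologic deficit. Medians and 95% confidence limits by the Litchfield-Wilcoxon method. Protective index = TD50/ED50. Time of peak effect determined in the MES or scMet test.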

For assay [4], the system named is Mus musculus. Description: Time of peak effect of toxicity of compound was measured by both MES and sc Met test in mice. The method in brief:
as §1

Assay [5] deals with Mus musculus. The assay is described as follows: Anticonvulsant activity was measured by subcutaneous pentylenetetrazole test on mice at 30 min at the dose of 300 mg/kg; number of animals protected/number of animals tested 1/1.
For assay [6], the system named is Mus musculus. The assay is described as follows: Effective dose was measured in mouse by maximal electroshock method by ip administration. The method in brief:
as §1

The test system of assay [7] is Mus musculus. Description: Effective dose was measured in mouse by subcutaneous pentylenetetrazole method by ip administration. The method in brief:
as §1

Assay [8] deals with Mus musculus. The assay is described as follows: Anticonvulsant activity was measured by subcutaneous pentylenetetrazole test on mice at 4 hr at the dose of 300 mg/kg; number of animals protected/number of animals tested 0/1.
The test system of assay [9] is Mus musculus. The assay is described as follows: Anticonvulsant activity was measured by rotarod toxicity teston mice at 0.25 hr at the dose of 100 mg/kg; number of animals protected/number of animals tested 0/2.
Assay [10] has as its system Mus musculus. Description: Anticonvulsant activity was measured by rotarod toxicity test on mice at 1 hr at the dose of 100 mg/kg; number of animals protected/number of animals tested, 0/2.
The test system of assay [11] is Mus musculus. The assay is described as follows: Anticonvulsant activity was measured by maximal electroshock test on mice at 30 min at the dose of 300 mg/kg; number of animals protected/number of animals tested 1/1. (In general: Protection in the maximal electroshock model is a classic sign of anticonvulsant action.)
For assay [12], the species on record is Mus musculus. Description: Protective index (TD50/ED50) value in MES test in mice.
The species entered for assay [13] is Mus musculus. Description: Protective index (TD50/ED50) value in scMET test in mice. The method in brief: as §1
The test system of assay [14] is Mus musculus. Description: Anticonvulsant activity was measured by maximal electroshock test on mice at 0.25 hr at the dose of 100 mg/kg; number of animals protected/number of animals tested 0/2.
The subject of assay [15] is Mus musculus. Description: Anticonvulsant activity was measured by maximal electroshock test on mice at 4 h at the dose of 300 mg/kg; number of animals protected/number of animals tested 0/1.

Take `O=C1CC2(CCCC2)C(=O)N1OCc1ccc(C(F)(F)F)cc1`: the Ratio with Mus musculus [1] amounted to 0; in the assay on Mus musculus [2], 0; with Mus musculus [5], 1; with Mus musculus [8], 0; with Mus musculus [9], 0; with Mus musculus [10], 0. For the same compound, the Ratio with Mus musculus [11] is given as 1; with Mus musculus [14], 0; in the assay on Mus musculus [15], 0. Also, the TPE was found to be 2 with Mus musculus [3] and 0.25 in the assay on Mus musculus [4]. Besides, the ED50 in the assay on Mus musculus [6] and in the assay with Mus musculus [7] was 300 mg/kg throughout. The PI in the assay listed under Mus musculus [12] and in the assay listed under Mus musculus [13] was greater than 1.7 in each case.
